Measurements as given in ChEMBL document CHEMBL1151831, “Acylated iridoids with cytotoxicity from Valeriana jatamansi” (J Nat Prod, 2009).
pIC50: −log10 of the molar value.

Assays:
Type in all cases: functional, cell-based
A549 = test: Cytotoxicity against human A549 cells after 24 hrs by MTT assay; settings: A549, 24 h
Summary of the method: (§1)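 Human cancer lines from ATCC, seeded at 3000 cells per well and exposed 24 h later to a range of concentrations for 24 h. MTT was then added, plates were incubated a further 24 h, and viability was read as absorbance at 570 nm. IC50 values were calculated from the readings.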

HCT-8 = test: Cytotoxicity against human HCT8 cells after 24 hrs by MTT assay; settings: HCT-8, 24 h; summary of the method: as §1
Bel-7402 = test: Cytotoxicity against human Bel7402 cells after 24 hrs by MTT assay; settings: Bel-7402, 24 h; summary of the method: as §1
[1] = Cytotoxicity against human PC3M cells after 24 hrs by MTT assay; settings: PC-3M; summary of the method: as §1

| Compound | pIC50 (A549) | pIC50 (HCT-8) | pIC50 (Bel-7402) | pIC50 [1] |
| --- | --- | --- | --- | --- |
| CC(=O)O[C@H]1C[C@]2(O)C(COC(=O)C(OC(=O)CC(C)C)C(C)C)=CO[C@@H](OC(=O)CC(C)C)[C@@H]2[C@@]12CO2 (stereo partly specified) | 5.13 | 5.60 | 5.40 | 5.72 |
| CC(=O)O[C@H]1C[C@]2(O)C(COC(=O)CC(C)C)=CO[C@@H](OC(=O)CC(C)C)[C@@H]2[C@@]12CO2 | 5.15 | 5.82 | 5.64 | 5.66 |
| CC(=O)OCC1=CO[C@@H](OC(=O)CC(C)C)[C@H]2C1=C[C@H](OC(=O)CC(C)C)[C@]2(O)COC(C)=O | 5.07 | < 5.00 | < 5.00 | < 5.00 |
| CC(=O)OCC1=CO[C@@H](OC(=O)CC(C)C)[C@H]2C1=C[C@H](OC(=O)CC(C)(C)OC(C)=O)[C@]21CO1 [ACEVALTRATE] | 5.54 | 6.00 | 5.77 | 5.85 |
| CC(=O)OC[C@]1(O)[C@H]2[C@H](OC(=O)CC(C)C)OC=C(COC(=O)CC(C)C)[C@H]2C[C@@H]1OC(C)=O [DIDROVALTRATE ACETOXY HYDRIN] | 5.52 | 5.59 | 5.36 | 5.80 |
| CC(=O)O[C@H]1C[C@@H]2C(COC(=O)CC(C)C)=CO[C@@H](OC(=O)CC(C)C)[C@@H]2[C@@]12CO2 [DIDROVALTRATE] | < 5.00 | 5.18 | 5.12 | 5.42 |
| CC(=O)O[C@H]1C[C@]2(O)C(COC(=O)C(OC(=O)CC(C)C)C(C)C)=CO[C@@H](OC(=O)CC(C)C)[C@@H]2[C@@]1(O)COC(=O)CC(C)(C)OC(C)=O (stereo partly specified) [JATAMANVALTRATE A] | < 5.00 | < 5.00 | < 5.00 | 5.28 |
| CC(=O)O[C@H]1C[C@]2(O)C(COC(=O)C(OC(=O)CC(C)C)C(C)C)=CO[C@@H](OC(=O)CC(C)C)[C@@H]2[C@@]1(O)COC(=O)CC(C)C (stereo partly specified) [JATAMANVALTRATE B] | < 5.00 | 5.21 | < 5.00 | 5.41 |
| CC(=O)OC[C@@]1(O)[C@@H](OC(C)=O)C[C@]2(O)C(COC(=O)C(OC(=O)CC(C)C)C(C)C)=CO[C@@H](OC(=O)CC(C)C)[C@H]12 (stereo partly specified) [JATAMANVALTRATE C] | < 5.00 | < 5.00 | < 5.00 | < 5.00 |
| CC(=O)O[C@H]1C[C@]2(O)C(COC(=O)C(OC(=O)CC(C)C)C(C)C)=CO[C@@H](OC(=O)CC(C)C)[C@@H]2[C@@]1(O)COC(=O)c1ccccc1O (stereo partly specified) [JATAMANVALTRATE D] | < 5.00 | 5.35 | 5.01 | 5.42 |
| COC[C@@]1(O)[C@@H](OC(C)=O)C[C@]2(O)C(COC(=O)C(OC(=O)CC(C)C)C(C)C)=CO[C@@H](OC(=O)CC(C)C)[C@H]12 (stereo partly specified) [JATAMANVALTRATE E] | < 5.00 | 5.01 | 5.07 | < 5.00 |
| CC(=O)O[C@H]1C[C@@H]2C(COC(=O)CC(C)C)=CO[C@@H](OC(=O)CC(C)C)[C@@H]2[C@@]1(O)COC(=O)CC(C)(C)OC(C)=O [JATAMANVALTRATE F] | < 5.00 | < 5.00 | 5.06 | 5.37 |
| CC(=O)OC[C@]1(O)[C@H]2[C@H](OC(=O)CC(C)C)OC=C(COC(=O)CC(C)C)[C@H]2C[C@@H]1O [JATAMANVALTRATE G] | < 5.00 | < 5.00 | 5.23 | 5.25 |
| CC(=O)O[C@H]1C[C@@H]2C(COC(=O)CC(C)C)=CO[C@@H](OC(=O)CC(C)C)[C@@H]2[C@@]1(O)CO [JATAMANVALTRATE H] | < 5.00 | < 5.00 | < 5.00 | 5.28 |
| CC(=O)O[C@H]1C=C2C(COC(=O)CC(C)C)=CO[C@@H](OC(=O)CC(C)C)[C@@H]2[C@@]1(O)COC(=O)c1ccccc1O [JATAMANVALTRATE I] | < 5.00 | 5.01 | < 5.00 | 5.41 |
| CC(=O)OCC1=CO[C@@H](OC(=O)CC(C)C)[C@H]2C1=C[C@H](O)[C@]2(O)COC(=O)CC(C)C [JATAMANVALTRATE J] | < 5.00 | < 5.00 | < 5.00 | 5.24 |
| CC(=O)OCC1=CO[C@@H](OC(=O)CC(C)C)[C@H]2C1=C[C@H](OC(=O)CC(C)C)[C@]2(O)CO [JATAMANVALTRATE K] | < 5.00 | < 5.00 | 5.15 | 5.30 |
| CC(C)CC(=O)OC(C(=O)OCC1=CO[C@@H](OC(=O)CC(C)C)[C@@H]2[C@@]3(CO3)[C@@H](O)C[C@]12O)C(C)C (stereo partly specified) [JATAMANVALTRATE L] | < 5.00 | < 5.00 | 5.12 | 5.47 |
| CCOCC1=CO[C@@H](OC(=O)CC(C)C)[C@@H]2[C@@]3(CO3)[C@@H](OC(C)=O)C[C@]12O [JATAMANVALTRATE M] | < 5.00 | < 5.00 | < 5.00 | 5.20 |
| CC(=O)O[C@H]1C(=O)[C@@]2(C)[C@H]([C@H](OC(=O)c3ccccc3)[C@]3(O)C[C@H](OC(=O)[C@H](O)[C@@H](NC(=O)c4ccccc4)c4ccccc4)C(C)=C1C3(C)C)[C@]1(OC(C)=O)CO[C@@H]1C[C@@H]2O [PACLITAXEL] | 8.28 |  | 7.02 | 7.57 |
| CC(=O)O[C@H]1C[C@]2(O)C(COC(=O)C(OC(=O)CC(C)C)C(C)C)=CO[C@@H](OC(=O)CC(C)C)[C@@H]2[C@@]1(O)COC(=O)C(OC(=O)CC(C)C)C(C)C (stereo partly specified) [VALERIOTETRATE A] | < 5.00 | 5.09 | 5.00 | 5.51 |
| CC(=O)OC[C@]1(O)[C@H]2[C@H](OC(=O)CC(C)C)OC=C(COC(=O)C(OC(=O)CC(C)C)C(C)C)[C@@]2(O)C[C@@H]1O (stereo partly specified) [VALERIOTRIATE B] | < 5.00 | < 5.00 | < 5.00 | 5.41 |
| CC(=O)OCC1=CO[C@@H](OC(=O)CC(C)C)[C@H]2C1=C[C@H](OC(=O)CC(C)C)[C@]21CO1 [VALTRATE] | 5.43 | 5.74 | 5.21 | 5.80 |
